Assay outcomes: PubChem, several laboratories
The list is not random: actives were taken first. Their share in the collection is about 4.7%.
IMP-1 inh – IMP-1 metallo-beta-lactamase inhibitors, primary screen, biochemical, epi-absorbance readout, Pseudomonas aeruginosa enzyme; metallo-beta-lactamase IMP-1 (Pseudomonas aeruginosa); inhibition, % at 5.6 µM; 290,000 tested, 0.45% active; purified IMP-1, nitrocefin hydrolysis, epi-absorbance fluorescence;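 active = inhibition above the mean plus 3 SD of all compounds in the same screening run, cut at about 4.5% in these data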;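 note: 0% = IMP-1 with DMSO and 100% = DMSO wells lacking enzyme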
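assay system = purified recombinant IMP-1 metallo-beta-lactamase enzyme | schedule = 15 min preincubation plus 25 min reaction at 25 °C | signal = Epi-absorbance fluorescence, 480 nm excitation, 530 nm emission | read-out basis = percent inhibition from optical density relative to buffer-blank wells | controls = IMP-1 with DMSO as 0%, enzyme-free DMSO as 100%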
Mdm2 MdmX PPI – inhibitors of human Mdm2-MdmX association, primary screen, cell-based, luminescence, split luciferase, SaOS-2, uHTS; inhibition, % at 8 µM; 330,000 tested, 3% active; SaOS-2 split-luciferase Mdm2/MdmX complementation;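 active = inhibition of at least 50% at 8 µM in the primary screen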
aSyn 5UTR inh – MLPCN primary screen, SNCA 5' untranslated region | alpha-synuclein 5'UTR reporter, inhibitor activity | inhibition, % (tested at 7.5 µM) | 300,000 tested, 0.82% active; in the data active = inhibition above about 60%;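 note: H4 neuroglioblastoma cells stably carrying SNCA 5'UTR luciferase fusion; 0% = DMSO wells and 100% = positive control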
697 NFkB inh – inhibitors of PMA/ionomycin-induced NF-kB reporter, 697 cells, primary screen, B-cell NF-kB inhibitor project, cell-based, luminescence, uHTS; 697 B-cell NF-kB luciferase reporter, 16 h; 330,000 tested, 0.33% active; AID 435022, 2010; inhibition, % at 4 µM; in the data active = inhibition above about 35%
Jurkat NFkB inh – inhibitors of induced NF-kB luciferase reporter, primary screen, TCR NF-kB activation inhibitor project, cell-based, luminescence, uHTS | inhibition, % at 4 µM | 330,000 tested, 0.53% active | Jurkat, PMA/ionomycin-induced NF-kB luciferase reporter | AID 435003, 2010; in the data active = inhibition above about 50%
VIM-2 inhibitor – VIM-2 metallo-beta-lactamase inhibitors, primary screen, biochemical, epi-absorbance readout, Pseudomonas aeruginosa enzyme; purified VIM-2, nitrocefin hydrolysis, epi-absorbance fluorescence; inhibition, % at 5.6 µM; AID 1527, 2009; 290,000 tested, 0.89% active;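 active = inhibition above the mean of all tested compounds plus 3 SD, cutoff set per screening run, cut at about 7.5% in these data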;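 note: red hydrolysis product quenches plate fluorescence so inhibitors raise well fluorescence; 0% = enzyme with DMSO and 100% = DMSO without enzyme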
Mdm2 MdmX conf – Mdm2-MdmX complex disruptors, retested hits, confirmation, luminescence, single concentration; shares compounds with Mdm2 MdmX PPI; Mdm2-MdmX binding, luminescent assay; inhibition, % at 8 µM; 10,000 tested, 55% active; in the data active = inhibition above about 40%
Full FLuc ctr – full-length luciferase signal inhibition, confirmation, counter-screen for Mdm2/MdmX interaction inhibitor project, cell-based, single concentration, SaOS-2. shares compounds with Mdm2 MdmX PPI. SaOS-2 full-length luciferase counterscreen, luminescence. inhibition, % at 8 µM. 6,200 tested, 77% active;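 active = mean inhibition at 8 µM reaching about 37%, which flags the compound as non-specific, limit read from the data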;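 note: p53-null SaOS-2 cells with luciferase driven by a doxycycline-inducible promoter; compound on cells about two nights before reading with doxycycline added after day one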
An asterisk follows results filed as active; . = not tested or not shown.

SMILES	IMP-1 inh	Mdm2 MdmX PPI	aSyn 5UTR inh	697 NFkB inh	Jurkat NFkB inh	VIM-2 inhibitor	Mdm2 MdmX conf	Full FLuc ctr
NC(N)=N/N=C/c1cn(-c2ccccc2)nc1-c1cccs1	-3	99*	-38	7	26	-1	94*	57*
Cc1ccc(-c2cc(-c3ccccc3)cc(-c3ccccc3)[n+]2-c2ccccc2C(=O)O)cc1	.	27	-14	-6	12	.	.	.
COC(=O)C1=C(c2cc3ccccc3s2)C[C@@H]2CC[C@H]1N2C(=O)N1CCCC1	.	10	-11	4	13	.	.	.
Oc1cc(Cl)ccc1Oc1ccc(Cl)cc1Cl	.	66*	15	-5	8	.	17	.
Cc1nc2ccccc2c(=O)n1-c1ccc(-c2ccccc2)cc1	-3	17	-18	-3	-16	1	.	.
Cc1cc(OCC(=O)N2CCCN(C)CC2)ccc1Cl	-2	23	-24	-4	-3	-2	.	.
CC(C)(C)c1nc(N2CCN(C(=O)c3ccco3)CC2)c2nnn(Cc3ccccc3Cl)c2n1	-3	57*	.	7	2	-1	9	.
C#CC(CC)(CC)NC(=O)Nc1ccc(OCC)cc1	-2	-47	-7	-33	0	-3	.	.
COc1cc2c(cc1OC)-c1c(OC)c(OC)cc3c1C(C2)N(C)CC3 (configuration not stated)	-2	44	27	-14	29	5	.	.
CCn1c(O)c(N=Nc2cccc(S(=O)(=O)N3CCOCC3)c2)c(=O)n(CC)c1=S	0	44	-8	6	-1	0	.	.
CC1(C)C(=O)CC[C@@]2(C)C1=CCC1C2CC[C@]2(C)C(=O)CCC12 (some centres not stated)	.	19	.	-2	-4	.	.	.
Cc1ccc(C)c(NP(=O)(Oc2ccccc2)Oc2ccccc2)c1	1	58*	9	18	-11	-2	72*	68*
CCC1C=CC=CC[C@H](C)[C@@H](O)[C@](C)(O)C(=O)[C@@H](C)[C@H](O)[C@@H](C)C(=O)[C@H](C)[C@@H](O)[C@H](C)C=CC(=O)OC2[C@@H](C)C(CC1)OC1(CC[C@@H](C)C(C[C@H](C)O)O1)[C@@H]2C (some centres not stated)	.	100*	.	-137	30	.	56*	50*
O=C1NC(=S)NC(=O)C1C/C=C/c1ccccc1	-3	-8	-4	12	9	-2	.	.
COC(=O)C1=C(c2cc3ccccc3o2)C[C@@H]2CC[C@H]1N2C(=O)N1CCCC1	.	-7	32	1	4	.	.	.
O=c1[nH]c(=O)n(-c2ccccc2)c(O)c1/C=C1/C(c2ccccc2)=Nc2ccccc21	-2	61*	-60	-85	47	-1	62*	75*
O=C(c1cccc2ccccc12)C1CCCN(C2CCC2)C1 (configuration not stated)	-1	-18	2	12	-2	1	.	.
O=C(/C=C/c1ccc2c(c1)OCO2)c1c(O)n(CCc2ccccc2)c(=O)[nH]c1=O	-4	65*	-41	-15	7	-3	26	.
COC(=O)C1=Nc2ccccc2/C1=C\c1c(O)n(-c2ccc(Br)cc2)c(=O)[nH]c1=O	-2	.	.	.	.	1	.	.
O=C1NC(=O)N(Cc2ccccc2)C(=O)/C1=C/C=C/c1ccco1	0	15	-296	21	-8	0	.	.
C[C@]12CCC(=O)CC1CCC1C2CC[C@]2(C)C(OC(=O)CCC(=O)O)CCC12 (some centres not stated)	-1	11	18	-1	12	0	.	.
Cc1ccc(OP(N)(=O)Oc2ccc(C)cc2)cc1	-1	9	13	-9	0	0	.	.
COC(=O)C1=C(c2ccc(F)cc2F)C[C@@H]2CC[C@H]1N2C(=O)NC1CCCCC1	.	7	.	17	-10	.	.	.
CC1CC(OC(=O)c2ccccc2)(c2ccccc2)C(C)CN1C (configuration not stated)	-2	25	-6	-4	-12	-3	.	.
COc1cc(C)c(CNCCc2c[nH]c3ccccc23)cc1C	-2	64*	48	-15	15	0	33	.
SMILES	IMP-1 inh	Mdm2 MdmX PPI	aSyn 5UTR inh	697 NFkB inh	Jurkat NFkB inh	VIM-2 inhibitor	Mdm2 MdmX conf	Full FLuc ctr
COc1cccc(C2(O)CCN(Cc3ccncc3)CC2)c1	-3	7	7	-15	-18	-4	.	.
N#CC(C#N)=NNc1ccc(-n2ccc(C(F)(F)F)n2)cc1	-1	94*	-5	0	10	-2	73*	31
COC(=O)C1=C(c2cc3ccccc3s2)C[C@@H]2CC[C@H]1N2C(=O)N1CCOCC1	.	55*	27	-14	31	.	55*	55*
Cc1cc(C)n(-c2ccc(NN=C(C#N)C#N)cc2)n1	0	62*	29	-26	1	-2	58*	57*
O=C(/C=C/c1ccccc1)c1c(O)n(CCc2ccccc2)c(=O)[nH]c1=O	-2	69*	-83	6	-12	-1	37	.
COC(=O)C1=C(c2cccc3c2S(=O)(=O)c2ccccc2-3)C[C@@H]2CC[C@H]1N2C(=O)N1CCc2cc(OC)c(OC)cc2C1	.	12	.	-3	4	.	.	.
CCn1nc(/C=C/c2ccccc2)nc2c(=O)n(C)c(=O)nc1-2	-4	97*	1	-102	37	-2	85*	25
CC(=O)c1c(C)n(C2CCCCC2)c2ccc(O)cc12	-4	82*	18	4	33	-4	82*	48*
COc1ccc(-[n+]2c(-c3ccccc3)cc(-c3ccccc3)cc2-c2ccccc2)cc1	.	87*	81*	17	45	.	88*	14
COc1ccc2c(c1)[nH]c1c(C)nccc12	.	90*	.	-54	19	.	90*	23
c1ccc(C2(N3CCCCC3)CCCCC2)cc1	.	10	.	8	9	.	.	.
C[C@@H]1C[C@H]2OC(=O)C3(CO3)[C@H]2[C@H](O)[C@]2(C)C(=O)C3OC3[C@@H]12 (some centres not stated)	.	51*	-63	-134	-9	.	36	21
O=[N+]([O-])c1ccc(NC2CCN(Cc3ccccc3)CC2)c2ccncc12	4	64*	6	-16	10	4	36	.
CCn1c(P(C)(=O)O)nc2ccccc21	-2	-12	-6	10	14	-3	.	.
COc1ccc2c(c1)C13CCCC[C@@H]1C(C2)N(C)CC3 (some centres not stated)	.	51*	-3	-8	7	.	25	.
